The values below come from ChEMBL document CHEMBL1139245, “Synthesis and antiinflammatory activity of some new 1,3,5-trisubstituted pyrazolines bearing benzene sulfonamide” (Bioorg Med Chem Lett, 2009).

Broadly, the inhibition is the relative decrease from the control value, in per cent.

For one series, the target named is Prostaglandin G/H synthase 2 (Ovis aries) (UniProt P79208). Description: Inhibition of recombinant COX2 at 0.05 uM.
Prostaglandin G/H synthase 2 (Ovis aries), sequence (P79208 whole entry, looked up): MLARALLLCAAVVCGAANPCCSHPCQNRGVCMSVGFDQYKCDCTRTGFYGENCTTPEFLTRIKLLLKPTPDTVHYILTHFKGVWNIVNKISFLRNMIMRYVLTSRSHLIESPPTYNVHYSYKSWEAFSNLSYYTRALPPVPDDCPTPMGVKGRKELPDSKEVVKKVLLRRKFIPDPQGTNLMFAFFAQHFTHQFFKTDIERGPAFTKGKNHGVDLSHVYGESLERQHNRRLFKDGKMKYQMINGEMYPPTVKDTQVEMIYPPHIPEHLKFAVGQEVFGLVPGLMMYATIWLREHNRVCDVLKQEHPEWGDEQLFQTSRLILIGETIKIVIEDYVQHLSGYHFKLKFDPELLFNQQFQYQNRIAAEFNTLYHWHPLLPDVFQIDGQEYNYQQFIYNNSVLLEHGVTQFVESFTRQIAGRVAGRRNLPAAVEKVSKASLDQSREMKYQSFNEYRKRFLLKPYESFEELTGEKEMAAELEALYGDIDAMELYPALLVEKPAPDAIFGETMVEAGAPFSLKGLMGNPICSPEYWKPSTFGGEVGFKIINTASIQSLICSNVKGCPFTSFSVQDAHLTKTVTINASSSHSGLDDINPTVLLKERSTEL
Settings: not given
For the molecule `COc1ccc(C2=NN(c3ccc(S(N)(=O)=O)cc3)C(c3ccc(N(C)C)cc3)C2)c(OC)c1` (stereo unspecified), the inhibition came to 50%.
Still for that read-out and setting: next, `COc1ccc(C2=NN(c3ccc(S(N)(=O)=O)cc3)C(c3cc(OC)c(OC)c(OC)c3)C2)c(OC)c1` (stereo unspecified): 38.6%; `COc1ccc(C2=NN(c3ccc(S(N)(=O)=O)cc3)C(c3cccc([N+](=O)[O-])c3)C2)c(OC)c1` (stereo unspecified): 42.9%.
On the same count and under the same terms, under `COc1ccc(C2=NN(c3ccc(S(N)(=O)=O)cc3)C(c3ccccc3)C2)c(OC)c1` (stereo unspecified) stands 85.7%.

In another series the target is Prostaglandin G/H synthase 1 (Ovis aries) (UniProt P05979). Description: Inhibition of recombinant COX1 at 0.05 uM.
Prostaglandin G/H synthase 1 (Ovis aries), sequence (P05979 whole entry, looked up): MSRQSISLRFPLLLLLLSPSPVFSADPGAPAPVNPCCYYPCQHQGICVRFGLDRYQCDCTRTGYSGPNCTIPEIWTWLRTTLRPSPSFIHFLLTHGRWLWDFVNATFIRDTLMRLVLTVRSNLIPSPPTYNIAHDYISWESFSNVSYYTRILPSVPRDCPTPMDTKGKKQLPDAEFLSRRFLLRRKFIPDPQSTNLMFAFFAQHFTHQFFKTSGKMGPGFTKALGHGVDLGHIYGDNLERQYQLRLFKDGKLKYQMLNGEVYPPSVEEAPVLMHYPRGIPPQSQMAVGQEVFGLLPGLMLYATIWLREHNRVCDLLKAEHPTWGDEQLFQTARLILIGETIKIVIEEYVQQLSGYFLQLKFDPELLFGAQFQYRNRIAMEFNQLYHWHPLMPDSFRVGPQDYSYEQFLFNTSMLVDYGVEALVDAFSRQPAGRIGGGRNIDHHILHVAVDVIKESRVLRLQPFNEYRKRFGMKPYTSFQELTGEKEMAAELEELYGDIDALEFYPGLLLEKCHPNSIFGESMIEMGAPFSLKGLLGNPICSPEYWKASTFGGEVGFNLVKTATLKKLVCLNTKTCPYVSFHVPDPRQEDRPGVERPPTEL
Settings: not given
As to `COc1ccc(C2=NN(c3ccc(S(N)(=O)=O)cc3)C(c3ccc(N(C)C)cc3)C2)c(OC)c1` (stereo unspecified), the inhibition turned out to be 60.9%.
In the case of `COc1ccc(C2=NN(c3ccc(S(N)(=O)=O)cc3)C(c3cc(OC)c(OC)c(OC)c3)C2)c(OC)c1` (stereo unspecified), the inhibition was 30%.
Regarding `COc1ccc(C2=NN(c3ccc(S(N)(=O)=O)cc3)C(c3cccc([N+](=O)[O-])c3)C2)c(OC)c1` (stereo unspecified), the inhibition turned out to be 58.8%.
The same measure, in the same setting: next, `COc1ccc(C2=NN(c3ccc(S(N)(=O)=O)cc3)C(c3ccccc3)C2)c(OC)c1` (stereo unspecified): 73.2%.

The next series relates to Rattus norvegicus. Description: Antiinflammatory activity in carrageenan-induced Wistar rat paw edema model assessed as increase in paw volume at 20 mg/kg, po measured 3 hrs after carrageenan challenge relative to control. Format: functional.
Settings: not given
A digest of the protocol: (§1)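 Wistar rats of either sex (150–175 g), fasted 16 h overnight, groups of six; compound dosed orally at 20 mg/kg bw. 30 min later 0.1 ml of 1% carrageenan in normal saline injected into subplantar aponeurosis of left hind paw. Paw volume read by plethysmometer at 0, 3 and 5 h; increase in volume (ml, SEM) and % inhibition versus control.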
On to `Cc1cc(=O)oc2c(C3=NN(c4ccc(S(N)(=O)=O)cc4)C(c4cccc(O)c4)C3)c(O)ccc12` (stereo unspecified), for which the Activity stood at 20%.
Consider `COc1ccc(C2CC(c3c(O)ccc4c(C)cc(=O)oc34)=NN2c2ccc(S(N)(=O)=O)cc2)cc1` (stereo unspecified), for which the Activity turned out to be 20%.
On to `COc1ccc(C2CC(c3ccc(OC)cc3OC)=NN2c2ccc(S(N)(=O)=O)cc2)cc1` (stereo unspecified), for which the Activity is 49.3%.
In the case of `COc1ccc(C2CC(c3ccc(OC)cc3O)=NN2c2ccc(S(N)(=O)=O)cc2)cc1` (stereo unspecified), the Activity is 27%.
Same read-out and setting: next, `COc1ccc(C2=NN(c3ccc(S(N)(=O)=O)cc3)C(c3ccc(N(C)C)cc3)C2)c(OC)c1` (stereo unspecified): 79.6%; `COc1ccc(C2=NN(c3ccc(S(N)(=O)=O)cc3)C(c3ccc(Cl)cc3)C2)c(O)c1` (stereo unspecified): 28.6%.
Still for that read-out and setting: next, `COc1ccc(C2=NN(c3ccc(S(N)(=O)=O)cc3)C(c3ccc(Cl)cc3)C2)c(OC)c1` (stereo unspecified): 25%; `COc1ccc(C2=NN(c3ccc(S(N)(=O)=O)cc3)C(c3cc(OC)c(OC)c(OC)c3)C2)c(OC)c1` (stereo unspecified): 83.3%.
For the molecule `COc1ccc(C2=NN(c3ccc(S(N)(=O)=O)cc3)C(c3ccccc3Cl)C2)c(O)c1` (stereo unspecified), the Activity came out at 60%.
In the case of `COc1ccc(C2=NN(c3ccc(S(N)(=O)=O)cc3)C(c3cc(OC)c(OC)c(OC)c3)C2)c(O)c1` (stereo unspecified), the Activity is on record as 0%.
Consider `COc1ccc(C2=NN(c3ccc(S(N)(=O)=O)cc3)C(c3ccccc3)C2)c(O)c1` (stereo unspecified), for which the Activity turned out to be 0%.
For the molecule `COc1ccc(C2=NN(c3ccc(S(N)(=O)=O)cc3)C(c3cccc(O)c3)C2)c(OC)c1` (stereo unspecified), the Activity was determined as 26.6%.
For the molecule `COc1ccc(C2=NN(c3ccc(S(N)(=O)=O)cc3)C(c3cccc([N+](=O)[O-])c3)C2)c(OC)c1` (stereo unspecified), the Activity is 68.8%.
In the case of `COc1ccc(C2CC(c3ccccc3O)=NN2c2ccc(S(N)(=O)=O)cc2)cc1OC` (stereo unspecified), the Activity amounted to 52%.
Same read-out and setting: next, `COc1ccc(C2=NN(c3ccc(S(N)(=O)=O)cc3)C(c3ccc(OC)c(OC)c3)C2)c(O)c1` (stereo unspecified): 9%; `COc1ccc(C2=NN(c3ccc(S(N)(=O)=O)cc3)C(c3ccccc3Cl)C2)c(OC)c1` (stereo unspecified): 26.3%.
The same measure, in the same setting: next, `COc1ccc(C2=NN(c3ccc(S(N)(=O)=O)cc3)C(c3ccccc3)C2)c(OC)c1` (stereo unspecified): 70%; `COc1ccc(C2=NN(c3ccc(S(N)(=O)=O)cc3)C(c3cccc(O)c3)C2)c(O)c1` (stereo unspecified): 33.3%.
For the molecule `COc1ccc(C2CC(c3ccccc3O)=NN2c2ccc(S(N)(=O)=O)cc2)cc1` (stereo unspecified), the Activity is on record as 50%.

The test system of another series is Rattus norvegicus. The experiment in a line: Gastrointestinal toxicity in Wistar rat assessed as induction of gastric ulceration at 60 mg/kg, po. Set-up: dose 60 mg/kg, route oral. The note with it: in vivo. It counts as organism-based, Stomach. In a few lines: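 Acute gastric ulcerogenicity in Wistar rats given 60 mg/kg bw orally. Animals sacrificed under deep ether anesthesia 6 h after treatment. Stomachs removed and opened along the greater curvature, then examined for lesions or bleeding.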
For the molecule `COc1ccc(C2=NN(c3ccc(S(N)(=O)=O)cc3)C(c3ccc(N(C)C)cc3)C2)c(OC)c1` (stereo unspecified), the Activity entry is “Non-toxic”.
For the molecule `COc1ccc(C2=NN(c3ccc(S(N)(=O)=O)cc3)C(c3cc(OC)c(OC)c(OC)c3)C2)c(OC)c1` (stereo unspecified), the Activity result is recorded as “Non-toxic”.
Same read-out and setting: under `COc1ccc(C2=NN(c3ccc(S(N)(=O)=O)cc3)C(c3cccc([N+](=O)[O-])c3)C2)c(OC)c1` (stereo unspecified) stands “Non-toxic”; under `COc1ccc(C2=NN(c3ccc(S(N)(=O)=O)cc3)C(c3ccccc3)C2)c(OC)c1` (stereo unspecified), “Non-toxic”.

The test system of the next series is Rattus norvegicus. The experiment in a line: Antiinflammatory activity in carrageenan-induced Wistar rat paw edema model assessed as increase in paw volume at 20 mg/kg, po measured 5 hrs after carrageenan challenge relative to control. It counts as functional.
Settings: not given
In a few lines: as §1
`Cc1cc(=O)oc2c(C3=NN(c4ccc(S(N)(=O)=O)cc4)C(c4cccc(O)c4)C3)c(O)ccc12` (stereo unspecified): the Activity came to 30.6%.
Still for that read-out and setting: next, `COc1ccc(C2CC(c3c(O)ccc4c(C)cc(=O)oc34)=NN2c2ccc(S(N)(=O)=O)cc2)cc1` (stereo unspecified): 10.6%; `Cc1ccc(-c2cc(C(F)(F)F)nn2-c2ccc(S(N)(=O)=O)cc2)cc1` [CELECOXIB]: 40%; `COc1ccc(C2CC(c3ccc(OC)cc3OC)=NN2c2ccc(S(N)(=O)=O)cc2)cc1` (stereo unspecified): 10.6%.
The same measure, in the same setting: next, `COc1ccc(C2CC(c3ccc(OC)cc3O)=NN2c2ccc(S(N)(=O)=O)cc2)cc1` (stereo unspecified): 37.3%; `COc1ccc(C2=NN(c3ccc(S(N)(=O)=O)cc3)C(c3ccc(N(C)C)cc3)C2)c(OC)c1` (stereo unspecified): 79.6%; `COc1ccc(C2=NN(c3ccc(S(N)(=O)=O)cc3)C(c3ccc(Cl)cc3)C2)c(O)c1` (stereo unspecified): 46.3%.
On the same count and under the same terms, under `COc1ccc(C2=NN(c3ccc(S(N)(=O)=O)cc3)C(c3ccc(Cl)cc3)C2)c(OC)c1` (stereo unspecified) stands 6.6%; under `COc1ccc(C2=NN(c3ccc(S(N)(=O)=O)cc3)C(c3cc(OC)c(OC)c(OC)c3)C2)c(OC)c1` (stereo unspecified), 76.6%; under `COc1ccc(C2=NN(c3ccc(S(N)(=O)=O)cc3)C(c3ccccc3Cl)C2)c(O)c1` (stereo unspecified), 35.3%.
`COc1ccc(C2=NN(c3ccc(S(N)(=O)=O)cc3)C(c3cc(OC)c(OC)c(OC)c3)C2)c(O)c1` (stereo unspecified): the Activity turned out to be 0%.
Regarding `COc1ccc(C2=NN(c3ccc(S(N)(=O)=O)cc3)C(c3ccccc3)C2)c(O)c1` (stereo unspecified), the Activity is listed as 0%.
Still for that read-out and setting: under `COc1ccc(C2=NN(c3ccc(S(N)(=O)=O)cc3)C(c3cccc(O)c3)C2)c(OC)c1` (stereo unspecified) stands 5.3%; under `COc1ccc(C2=NN(c3ccc(S(N)(=O)=O)cc3)C(c3cccc([N+](=O)[O-])c3)C2)c(OC)c1` (stereo unspecified), 57.6%.
Still for that read-out and setting: under `COc1ccc(C2CC(c3ccccc3O)=NN2c2ccc(S(N)(=O)=O)cc2)cc1OC` (stereo unspecified) stands 10.6%.
For `COc1ccc(C2=NN(c3ccc(S(N)(=O)=O)cc3)C(c3ccc(OC)c(OC)c3)C2)c(O)c1` (stereo unspecified), the Activity was found to be 13%.
The same measure, in the same setting: under `COc1ccc(C2=NN(c3ccc(S(N)(=O)=O)cc3)C(c3ccccc3Cl)C2)c(OC)c1` (stereo unspecified) stands 46.3%; under `COc1ccc(C2=NN(c3ccc(S(N)(=O)=O)cc3)C(c3ccccc3)C2)c(OC)c1` (stereo unspecified), 66.5%; under `COc1ccc(C2=NN(c3ccc(S(N)(=O)=O)cc3)C(c3cccc(O)c3)C2)c(O)c1` (stereo unspecified), 8.3%.
Same read-out and setting: next, `COc1ccc(C2CC(c3ccccc3O)=NN2c2ccc(S(N)(=O)=O)cc2)cc1` (stereo unspecified): 41.3%.
